Test results as given in ChEMBL document CHEMBL1268908, “Design, synthesis, radiolabeling, and in vivo evaluation of carbon-11 labeled N-[2-[4-(3-cyanopyridin-2-yl)piperazin-1-yl]ethyl]-3-methoxybenzamide, a potential positron emission tomography tracer for the dopamine D(4) receptors” (J Med Chem, 2010).

Key:
Hippocampus [1] = test: Biodistribution in rhesus monkey hippocampus at 150.3 MBq, iv after 4.5 mins; assay type: ADME, organism-based, Macaca mulatta; settings: in vivo, 0.075 h
Outline: (§1)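 Male rhesus monkey under ketamine 10 mg/kg im, head fixed; 20 min 68Ge-68Ga transmission scan, then 90 min dynamic 3D PET (6×0.5, 7×1, 20×2, 8×5 min frames) after iv [11C]-labelled tracer in saline, specific radioactivity about 2.9 TBq/μmol at injection. Regions defined on T1-weighted MRI; uptake expressed as % injected dose per mL.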

[2] = Biodistribution in rhesus monkey entorhinal cortex at 150.3 MBq, iv after 2.75 mins; assay type: ADME, organism-based, Macaca mulatta; settings: in vivo, 165 s
Outline: (§2)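 Single male rhesus monkey anesthetized with ketamine 10 mg/kg im, head fixed. Attenuation correction by 20 min 68Ge-68Ga transmission scan. [11C]-tracer in saline (pH 7.4) given iv, specific radioactivity 2.9 TBq/μmol at injection. Dynamic 3D PET emission scan over 90 min in frames of 0.5 to 5 min. MRI T1 images used to define VOIs. Uptake expressed as […].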

[3] = Biodistribution in rhesus monkey occipital lobe at 150.3 MBq, iv after 9.5 mins; assay type: ADME, organism-based, Macaca mulatta; settings: in vivo
Striatum [4] = test: Biodistribution in rhesus monkey striatum at 150.3 MBq, iv after 17 mins; settings: in vivo
Striatum [5] = test: Biodistribution in rhesus monkey striatum at 150.3 MBq, iv after 15 mins; assay type: ADME, organism-based, Macaca mulatta; settings: in vivo, 0.25 h
Hippocampus [6] = test: Biodistribution in rhesus monkey hippocampus at 150.3 MBq, iv after 35 mins; assay type: ADME, organism-based, Macaca mulatta; settings: in vivo; outline: as §1
Striatum [7] = test: Biodistribution in rhesus monkey striatum at 150.3 MBq, iv after 23 mins; assay type: ADME, organism-based, Macaca mulatta; settings: in vivo
[8] = Biodistribution in rhesus monkey occipital lobe at 150.3 MBq, iv after 11 mins; assay type: ADME, organism-based, Macaca mulatta; settings: in vivo; outline: as §1
[9] = Biodistribution in rhesus monkey cerebellum at 150.3 MBq, iv after 72.5 mins; assay type: ADME, organism-based, Macaca mulatta; settings: in vivo
Outline: (§3)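 Male rhesus monkey under ketamine (10 mg/kg im) with head fixation. After a 20 min 68Ge-68Ga transmission scan, the [11C]-labelled tracer in saline (pH 7.4) was injected iv, at 2.9 TBq/μmol specific radioactivity at injection. A dynamic 3D PET scan followed over 90 min (6×0.5, 7×1, 20×2, 8×5 min frames). Regions were defined on T1-weighted 1.5 T MRI, and uptake is given as %ID/mL.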

Hippocampus [10] = test: Biodistribution in rhesus monkey hippocampus at 150.3 MBq, iv after 37 mins; assay type: ADME, organism-based, Macaca mulatta; settings: in vivo; outline: as §1
Hippocampus [11] = test: Biodistribution in rhesus monkey hippocampus at 150.3 MBq, iv after 72.5 mins; assay type: ADME, organism-based, Macaca mulatta; settings: in vivo; outline: as §1
[12] = Biodistribution in rhesus monkey cerebellum at 150.3 MBq, iv after 77.5 mins; assay type: ADME, organism-based, Macaca mulatta; settings: in vivo; outline: as §3
[13] = Biodistribution in rhesus monkey cerebellum at 150.3 MBq, iv after 49 mins; assay type: ADME, organism-based, Macaca mulatta; settings: in vivo; outline: as §3
[14] = Biodistribution in rhesus monkey occipital lobe at 150.3 MBq, iv after 52.5 mins; assay type: ADME, organism-based, Macaca mulatta; settings: in vivo, 0.875 h
[15] = Biodistribution in rhesus monkey cingulate cortex at 150.3 MBq, iv after 6.5 mins; assay type: ADME, organism-based, Macaca mulatta; settings: in vivo; outline: as §2
[16] = Biodistribution in rhesus monkey occipital lobe at 150.3 MBq, iv after 82.5 mins; assay type: ADME, organism-based, Macaca mulatta; settings: in vivo, 1.375 h
[17] = Biodistribution in rhesus monkey retina at 150.3 MBq, iv after 2.75 mins; assay type: ADME, organism-based, Macaca mulatta; settings: in vivo, 165 s
[18] = Biodistribution in rhesus monkey occipital lobe at 150.3 MBq, iv after 41 mins; assay type: ADME, organism-based, Macaca mulatta; settings: in vivo
Outline: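 A male rhesus monkey was anaesthetised with ketamine 10 mg/kg im and placed in a head fixation device. A 20 min 68Ge-68Ga transmission scan was run for attenuation correction. Radiotracer in saline (pH 7.4) was given iv, about 52 pmol (18 ng), at 2.9 TBq/μmol at injection. A dynamic 3D PET scan followed for 90 min. Regional VOIs were defined on a T1-weighted MRI, with uptake expressed as %ID/mL.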

Striatum [19] = test: Biodistribution in rhesus monkey striatum at 150.3 MBq, iv after 21 mins; assay type: ADME, organism-based, Macaca mulatta; settings: in vivo, 0.35 h
[20] = Biodistribution in rhesus monkey cerebellum at 150.3 MBq, iv after 35 mins; assay type: ADME, organism-based, Macaca mulatta; settings: in vivo; outline: as §3
[21] = Biodistribution in rhesus monkey occipital lobe at 150.3 MBq, iv after 29 mins; assay type: ADME, organism-based, Macaca mulatta; settings: in vivo; outline: as §1
[22] = Biodistribution in rhesus monkey retina at 150.3 MBq, iv after 87.5 mins; assay type: ADME, organism-based, Macaca mulatta; settings: in vivo
[23] = Biodistribution in rhesus monkey occipital lobe at 150.3 MBq, iv after 5.5 mins; assay type: ADME, organism-based, Macaca mulatta; settings: in vivo
[24] = Biodistribution in rhesus monkey entorhinal cortex at 150.3 MBq, iv after 23 mins; assay type: ADME, organism-based, Macaca mulatta; settings: in vivo; outline: as §2
Striatum [25] = test: Biodistribution in rhesus monkey striatum at 150.3 MBq, iv after 9.5 mins; assay type: ADME, organism-based, Macaca mulatta; settings: in vivo
[26] = Biodistribution in rhesus monkey entorhinal cortex at 150.3 MBq, iv after 41 mins; assay type: ADME, organism-based, Macaca mulatta; settings: in vivo; outline: as §2
[27] = Biodistribution in rhesus monkey cerebellum at 150.3 MBq, iv after 23 mins; assay type: ADME, organism-based, Macaca mulatta; settings: in vivo; outline: as §3
Hippocampus [28] = test: Biodistribution in rhesus monkey hippocampus at 150.3 MBq, iv after 39 mins; assay type: ADME, organism-based, Macaca mulatta; settings: in vivo, 0.65 h; outline: as §1
[29] = Biodistribution in rhesus monkey cingulate cortex at 150.3 MBq, iv after 82.5 mins; assay type: ADME, organism-based, Macaca mulatta; settings: in vivo, 1.375 h; outline: as §2
Striatum [30] = test: Biodistribution in rhesus monkey striatum at 150.3 MBq, iv after 11 mins; assay type: ADME, organism-based, Macaca mulatta; settings: in vivo
Hippocampus [31] = test: Biodistribution in rhesus monkey hippocampus at 150.3 MBq, iv after 11 mins; assay type: ADME, organism-based, Macaca mulatta; settings: in vivo; outline: as §2
[32] = Biodistribution in rhesus monkey cingulate cortex at 150.3 MBq, iv after 39 mins; assay type: ADME, organism-based, Macaca mulatta; settings: in vivo, 0.65 h; outline: as §3
[33] = Biodistribution in rhesus monkey retina at 150.3 MBq, iv after 37 mins; assay type: ADME, organism-based, Macaca mulatta; settings: in vivo
Striatum [34] = test: Biodistribution in rhesus monkey striatum at 150.3 MBq, iv after 27 mins; assay type: ADME, organism-based, Macaca mulatta; settings: in vivo, 0.45 h
[35] = Biodistribution in rhesus monkey cerebellum at 150.3 MBq, iv after 11 mins; assay type: ADME, organism-based, Macaca mulatta; settings: in vivo; outline: as §3
Striatum [36] = test: Biodistribution in rhesus monkey striatum at 150.3 MBq, iv after 35 mins; assay type: ADME, organism-based, Macaca mulatta; settings: in vivo
[37] = Biodistribution in rhesus monkey retina at 150.3 MBq, iv after 41 mins; assay type: ADME, organism-based, Macaca mulatta; settings: in vivo
Striatum [38] = test: Biodistribution in rhesus monkey striatum at 150.3 MBq, iv after 3.5 mins; assay type: ADME, organism-based, Macaca mulatta; settings: in vivo
Striatum [39] = test: Biodistribution in rhesus monkey striatum at 150.3 MBq, iv after 0.75 mins; assay type: ADME, organism-based, Macaca mulatta; settings: in vivo, 45 s
[40] = Biodistribution in rhesus monkey retina at 150.3 MBq, iv after 15 mins; assay type: ADME, organism-based, Macaca mulatta; settings: in vivo, 0.25 h
Striatum [41] = test: Biodistribution in rhesus monkey striatum at 150.3 MBq, iv after 1.75 mins; assay type: ADME, organism-based, Macaca mulatta; settings: in vivo, 105 s
[42] = Biodistribution in rhesus monkey retina at 150.3 MBq, iv after 7.5 mins; assay type: ADME, organism-based, Macaca mulatta; settings: in vivo, 0.125 h
Hippocampus [43] = test: Biodistribution in rhesus monkey hippocampus at 150.3 MBq, iv after 27 mins; assay type: ADME, organism-based, Macaca mulatta; settings: in vivo, 0.45 h; outline: as §2
Striatum [44] = test: Biodistribution in rhesus monkey striatum at 150.3 MBq, iv after 29 mins; assay type: ADME, organism-based, Macaca mulatta; settings: in vivo
[45] = Biodistribution in rhesus monkey entorhinal cortex at 150.3 MBq, iv after 2.25 mins; assay type: ADME, organism-based, Macaca mulatta; settings: in vivo, 135 s; outline: as §2

- Drug uptake (Hippocampus [1]): 41.63 kBq/ml
- Drug uptake [2]: 41.01 kBq/ml
- Drug uptake [3]: 25.01 kBq/ml
- Drug uptake (Striatum [4]): 20.6138 kBq/ml
- Drug uptake (Striatum [5]): 21.63 kBq/ml
- Drug uptake (Hippocampus [6]): 12.16 kBq/ml
- Drug uptake (Striatum [7]): 18.52 kBq/ml
- Drug uptake [8]: 21.64 kBq/ml
- Drug uptake [9]: 8.18 kBq/ml
- Drug uptake (Hippocampus [10]): 12.43 kBq/ml
- Drug uptake (Hippocampus [11]): 8.523 kBq/ml
- Drug uptake [12]: 8.009 kBq/ml
- Drug uptake [13]: 10.45 kBq/ml
- Drug uptake [14]: 9.487 kBq/ml
- Drug uptake [15]: 35.15 kBq/ml
- Drug uptake [16]: 8.356 kBq/ml
- Drug uptake [17]: 37.33 kBq/ml
- Drug uptake [18]: 9.836 kBq/ml
- Drug uptake (Striatum [19]): 18.62 kBq/ml
- Drug uptake [20]: 11.95 kBq/ml
- Drug uptake [21]: 13.8 kBq/ml
- Drug uptake [22]: 52.04 kBq/ml
- Drug uptake [23]: 32.15 kBq/ml
- Drug uptake [24]: 16.74 kBq/ml
- Drug uptake (Striatum [25]): 31.24 kBq/ml
- Drug uptake [26]: 11.877 kBq/ml
- Drug uptake [27]: 16.31 kBq/ml
- Drug uptake (Hippocampus [28]): 12.1253 kBq/ml
- Drug uptake [29]: 9.311 kBq/ml
- Drug uptake (Striatum [30]): 28.08 kBq/ml
- Drug uptake (Hippocampus [31]): 27 kBq/ml
- Drug uptake [32]: 11.74 kBq/ml
- Drug uptake [33]: 57.39 kBq/ml
- Drug uptake (Striatum [34]): 16.63 kBq/ml
- Drug uptake [35]: 24.15 kBq/ml
- Drug uptake (Striatum [36]): 13.39 kBq/ml
- Drug uptake [37]: 57.19 kBq/ml
- Drug uptake (Striatum [38]): 46.0188 kBq/ml
- Drug uptake (Striatum [39]): 64.38 kBq/ml
- Drug uptake [40]: 50.94 kBq/ml
- Drug uptake (Striatum [41]): 56.85 kBq/ml
- Drug uptake [42]: 43.92 kBq/ml
- Drug uptake (Hippocampus [43]): 15.74 kBq/ml
- Drug uptake (Striatum [44]): 15.32 kBq/ml
- Drug uptake [45]: 40.15 kBq/ml
SMILES: [11CH3]Oc1cccc(C(=O)NCCN2CCN(c3ncccc3C#N)CC2)c1
